In ChEMBL document CHEMBL1137753, “Insecticidal heterolignans--tubuline polymerization inhibitors with activity against chewing pests” (Bioorg Med Chem, 2009):
Calls of active or inactive are those of the source. Unless noted, the rule behind the calls is not given here.

Key:
[1] = tested on: Phaedon cochleariae; assay: Insecticidal activity against Phaedon cochleariae larvae in disk of Chinese cabbage leaf treated as spray; format: functional, organism-based
[2] = tested on: Spodoptera frugiperda; assay: Insecticidal activity against Spodoptera frugiperda larvae in disk of maize leaf at 500 g/ha treated as spray; format: functional, organism-based
Procedure, shortened: (§1)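 The same acetone/DMF/emulsifier formulation, diluted in emulsifier-containing water, was sprayed onto maize leaf disks. Dried disks were infested with fall armyworm larvae and mortality was assessed after a set time. "+" denotes ≥80% larvae killed; n.a. denotes no larvae killed.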

[3] = tested on: Spodoptera frugiperda; assay: Insecticidal activity against Spodoptera frugiperda larvae in disk of maize leaf treated as spray; format: functional, organism-based
[4] = tested on: Phaedon cochleariae; assay: Insecticidal activity against Phaedon cochleariae larvae in disk of Chinese cabbage leaf at 100 g/ha treated as spray; format: functional, organism-based
Procedure, shortened: (§2)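 This was sprayed on Chinese cabbage leaf disks. Once dry, disks were infested with mustard beetle larvae and mortality was scored after a set time. "+" denotes ≥80% larvae killed; n.a. denotes none killed.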

[5] = tested on: Spodoptera frugiperda; assay: Insecticidal activity against Spodoptera frugiperda larvae in disk of maize leaf at 100 g/ha treated as spray; format: functional, organism-based; procedure, shortened: as §1
[6] = tested on: Phaedon cochleariae; assay: Insecticidal activity against Phaedon cochleariae larvae in disk of Chinese cabbage leaf at 20 g/ha treated as spray; format: functional, organism-based; procedure, shortened: as §2
[7] = tested on: Sf9; assay: Cytotoxicity against Spodoptera frugiperda Sf9 cells assessed as chromatin condensation at 0.14 ppm after 48 hrs by fluorescence microscopy; format: functional, cell-based
Procedure, shortened: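 Sf9 cells seeded in 8-well slide chambers the day before, then exposed to compound for 48 h. After two PBS washes, cells were fixed in ice-cold methanol for 10 min on ice, given two short acetone washes, rehydrated in PBS and stained with Dapi (2 µM) for 30 min. Chromatin condensation/fragmentation scored by fluorescence microscopy with a x40 objective.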

[8] = tested on: Spodoptera frugiperda; assay: Insecticidal activity against Spodoptera frugiperda larvae in disk of maize leaf at 4 g/ha treated as spray; format: functional, organism-based; procedure, shortened: as §1
[9] = species: Bos taurus; assay: Inhibition of bovine tubulin polymerization
Procedure, shortened: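 Tubulin (>99% pure, 300 µg/sample) was suspended at 4 °C in G-PEM buffer (80 mM PIPES, 2 mM MgCl2, 0.5 mM EGTA, 1.0 mM GTP, pH 6.9) plus 5% glycerol, with or without compound. Colchicine and taxol served as standards. Polymerization at 37 °C was followed as absorbance at 340 nm every 1 min for up to 60 min.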

[10] = tested on: Phaedon cochleariae; assay: Insecticidal activity against Phaedon cochleariae larvae in disk of Chinese cabbage leaf at 500 g/ha treated as spray; format: functional, organism-based; procedure, shortened: as §2
[11] = tested on: Sf9; assay: Cytotoxicity against Spodoptera frugiperda Sf9 cells assessed as chromatin condensation at 3 ppm after 48 hrs by fluorescence microscopy; format: functional, cell-based
Procedure, shortened: (§3)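 Sf9 or CHO cells were seeded in chamber slides the day before treatment and exposed to compound for 48 h. They were then PBS-washed, fixed in ice-cold methanol for 10 min on ice, and rinsed with acetone. After rehydration in PBS, cells were stained with 2 µM DAPI for 30 min. Nuclei were examined by fluorescence microscopy (×40) for chromatin condensation or fragmentation.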

[12] = tested on: CHO; assay: Cytotoxicity against CHO cells assessed as chromatin condensation after 48 hrs by fluorescence microscopy; format: cell-based, Cricetulus griseus; conditions: chinese hamster; procedure, shortened: as §3
[13] = tested on: CHO; assay: Cytotoxicity against CHO cells assessed as chromatin condensation after 24 hrs by fluorescence microscopy; format: cell-based, Cricetulus griseus; conditions: chinese hamster

SMILES | Activity [1] | Activity [2] | Activity [4] | Activity [5] | other results
COc1ccc2c(c1)OC1=C(C(=O)OC1)C2c1cc(Cl)cc(Cl)c1 (centres undefined) | inactive | Active | – | – | –
COc1cc(C2C3=C(COC3=O)Cc3cc4c(cc32)OCO4)cc(OC)c1OC (centres undefined) | – | – | Active | – | Activity [3]: inactive
O=C1OCC2=C1C(c1cc(Br)c3c(c1)OCO3)c1cc3c(cc1N2)OCO3 (centres undefined) | – | Active | Active | – | –
COc1cccc(C2C3=C(O)OCC3=Nc3cc4c(cc32)OCO4)c1 (centres undefined) | inactive | – | – | Active | –
COc1cc(OC)cc(C2C3=C(COC3=O)Nc3cc(OC)c(C)cc32)c1 (centres undefined) | – | Active | – | – | Activity [6]: Active
COc1cc(OC)cc(C2C3=C(COC3=O)Nc3cc(OC)cc(OC)c32)c1 (centres undefined) | – | Active | Active | – | –
O=C1OCC2=C1C(c1cccc(OC(F)(F)C(F)F)c1)c1cc3c(cc1N2)OCO3 (centres undefined) | – | – | Active | Active | –
COc1cc(OC)cc([C@H]2C3=C(COC3=O)Nc3cc(OC)ccc32)c1 | – | – | – | – | Activity [7]: Active
O=C1OCC2=C1C(c1cc(F)c(F)c(F)c1)c1cc3c(cc1N2)OCO3 (centres undefined) | inactive | Active | – | – | –
COc1cc(OC)cc(C2C3=C(COC3=O)Nc3cc(OC)ccc32)c1 (centres undefined) | – | – | – | – | Activity [6]: Active; Activity [8]: Active
CC(=O)O[C@H]1C(=O)[C@@]2(C)[C@H]([C@H](OC(=O)c3ccccc3)[C@]3(O)C[C@H](OC(=O)[C@H](O)[C@@H](NC(=O)c4ccccc4)c4ccccc4)C(C)=C1C3(C)C)[C@]1(OC(C)=O)CO[C@@H]1C[C@@H]2O | – | – | – | – | inhibition [9]: inactive
CC1CC2=C(C(=O)O1)C(c1cccc(Cl)c1)c1cc3c(cc1N2)OCO3 (centres undefined) | – | – | Active | Active | –
COc1cc(OC)cc(C2C3=C(CC(C)OC3=O)Nc3cc4c(cc32)OCO4)c1 (centres undefined) | – | Active | – | – | Activity [10]: Active
O=C1OCC2=C1C(c1ccc(F)c(Cl)c1)c1cc3c(cc1N2)OCO3 (centres undefined) | inactive | – | – | Active | –
COc1ccc2c(c1)C(c1cc(OC)c(OC)c(OC)c1)C1=C(COC1=O)N2 (centres undefined) | – | – | – | – | Activity [6]: Active; Activity [3]: inactive
COc1ccc2c(c1OC)OC1=C(C(=O)OC1)C2c1cc(Cl)cc(Cl)c1 (centres undefined) | inactive | Active | – | – | –

SMILES | Activity [1] | Activity [2] | Activity [4] | Activity [5] | other results
COc1cc(OC)cc(C2C3=C(COC3=O)Nc3cc4c(cc32)OCCO4)c1 (centres undefined) | – | – | – | Active | Activity [10]: Active
COc1cc(C2C3=C(COC3=O)Nc3cc4c(cc32)OCO4)cc(Br)c1OC (centres undefined) | – | – | Active | – | Activity [3]: inactive
CC(C)Oc1cccc(C2C3=C(COC3=O)Nc3cc4c(cc32)OCO4)c1 (centres undefined) | inactive | Active | – | – | –
O=C1OCC2=C1C(c1cccc(C(F)(F)F)c1)c1cc3c(cc1N2)OCO3 (centres undefined) | – | – | Active | Active | –
O=C1OCC2=C1C(c1cc(Br)cc(Br)c1)c1cc3c(cc1N2)OCO3 (centres undefined) | inactive | – | – | Active | –
O=C1OCC2=C1C(c1cc(Cl)cc(Cl)c1)c1cc3c(cc1N2)OCO3 (centres undefined) | – | – | Active | – | –
COc1cc(OC)cc(C2C3=C(COC3=O)Nc3cc(OC(C)C)ccc32)c1 (centres undefined) | inactive | Active | – | – | Activity [11]: Active; Activity [12]: Toxic; Activity [13]: Toxic
COc1cc(OC)cc(C2C3=C(COC3=O)Nc3c(OC)cc(C)cc32)c1 (centres undefined) | – | Active | – | – | Activity [6]: Active
COc1cc(OC)cc(C2C3=C(COC3=O)N(C)c3cc(OC)ccc32)c1 (centres undefined) | inactive | – | – | Active | –
Cc1cc(C)cc(C2C3=C(COC3=O)Nc3cc4c(cc32)OCO4)c1 (centres undefined) | – | – | Active | – | –
O=C1OCC2=C1C(c1cc(C(F)(F)F)cc(Cl)c1F)c1cc3c(cc1N2)OCO3 (centres undefined) | – | – | – | Active | Activity [6]: Active
COc1ccc(C2C3=C(COC3=O)Nc3cc4c(cc32)OCO4)cc1OC (centres undefined) | inactive | – | – | – | Activity [11]: Active; Activity [12]: Toxic; Activity [3]: inactive; Activity [13]: Toxic
O=C1OCC2=C1C(c1cc(Br)cs1)c1cc3c(cc1N2)OCO3 (centres undefined) | inactive | Active | – | – | –
O=C1OCC2=C1C(c1cncc(-c3ccc(F)cc3)c1)c1cc3c(cc1N2)OCO3 (centres undefined) | – | Active | Active | – | –
Cc1cccc(C2C3=C(COC3=O)Nc3cc4c(cc32)OCO4)c1 (centres undefined) | inactive | – | – | Active | –
